Data as given in ChEMBL document CHEMBL1138306, “New antioxidant polyphenols from the medicinal mushroom Inonotus obliquus” (Bioorg Med Chem Lett, 2007).

Assays:
Assay type in all cases: functional
[1] = Antioxidant activity assessed as superoxide radical scavenging activity by xanthine oxidase method
Procedure, shortened: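 Superoxide generated by xanthine/xanthine oxidase in 50 mM potassium phosphate buffer (pH 7.8) containing 1 mM EDTA, 0.04 mM NBT, 0.18 mM xanthine and 250 mU/mL xanthine oxidase. Samples tested at a series of concentrations. Incubation 30 min at 37 C in the dark. Superoxide reduction of NBT to blue formazan used as read-out. IC50 determined.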

[2] = Ratio of IC50 for drug to trolox for DPPH radical scavenging activity
[3] = Ratio of IC50 for drug to trolox for ABTS radical scavenging activity
Procedure, shortened: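 ABTS radical cation made from 7 mM aqueous ABTS stock reacted with 2.45 mM potassium persulfate, left 12 h in the dark. Radical solution mixed with samples in ethanol. Absorbance read at 734 nm up to 6 min after mixing. IC50 expressed relative to trolox.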

| SMILES | IC50 [1] | Ratio IC50 [2] | Ratio IC50 [3] |
| --- | --- | --- | --- |
| O=c1oc(/C=C/c2ccc(O)c(O)c2)cc(O)c1-c1cc(O)c(O)cc1/C=C/c1cc2oc(=O)c3cc(O)c(O)cc3c2c(=O)o1 [PHELLIGRIDIN I] | 93.6 µM | 1.45 | 0.43 |
| O=C1C=C(/C=C/c2ccc(O)c(O)c2)OC12C(c1cc3oc(=O)c4cc(O)c(O)cc4c3c(=O)o1)=Cc1cc(O)c(O)cc12 (stereo unspecified) [PHELLIGRIDIN G] | 92.3 µM | 1.48 | 0.43 |
| CC1=CC(=O)C2(O1)C(c1cc3oc(=O)c4cc(O)c(O)cc4c3c(=O)o1)=Cc1cc(O)c(O)cc12 (stereo unspecified) [PHELLIGRIDIN E] | 120 µM | 1.57 | 0.4 |
| Cc1cc(=O)cc(-c2cc(O)c(O)cc2-c2c(O)cc(/C=C/c3ccc(O)c(O)c3)oc2=O)o1 | 97.6 µM | 0.82 | 0.65 |

More lines, main results first:

| IC50 [1] | SMILES | Ratio IC50 [2] | Ratio IC50 [3] |
| --- | --- | --- | --- |
| 90.8 µM | CC(=O)C1(O)C(c2cc3oc(=O)c4cc(O)c(O)cc4c3c(=O)o2)=Cc2cc(O)c(O)cc21 (stereo unspecified) | 1.42 | 0.58 |
| 10.2 µM | O=C(O)/C=C/c1ccc(O)c(O)c1 [CAFFEIC ACID] | 0.41 | 0.66 |
| 85.5 µM | O=c1oc2cc(/C=C/c3ccc(O)c(O)c3)oc(=O)c2c2cc(O)c(O)cc12 [PHELLIGRIDIN D] | 1.51 | 0.33 |
